Experimental data: ChEMBL document CHEMBL4118150, “2-Methylacrylamide as a bioisoster of thiourea group for 1,3-dibenzylthioureido TRPV1 receptor antagonists” (Bioorg Med Chem Lett, 2018)

Key:
[1] = biological target: T1, Transient receptor potential cation channel subfamily V member 1 (Rattus norvegicus, UniProt O35433); test: Agonist activity at TRPV1 in neonatal rat DRG neurons assessed as increase in calcium influx after 10 mins in presence of 45Ca2+ by Beckman CP scintillation counting method
Method in brief: (§1)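 45Ca2+ uptake in cultured spinal sensory neurons from neonatal rat. Antagonist mode: derivatives were tested against 0.5 μM capsaicin, and IC50 is the concentration that cuts the capsaicin response by 50%. Agonist mode: EC50 is the concentration giving 50% of the maximal response. Values were estimated from at least 3 replicates at each concentration.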

[2] = biological target: T1, Transient receptor potential cation channel subfamily V member 1; test: Antagonist activity at TRPV1 in neonatal rat DRG neurons assessed as inhibition of capsaicin-induced intracellular calcium after 10 mins in presence of 45Ca2+ by Beckman CP scintillation counting method; type: cell-based; method in brief: as §1
[3] = biological target: Transient receptor potential cation channel subfamily V member 1 (Rattus norvegicus) (UniProt O35433); test: Potency index, ratio of IC50 for ATC-120 to IC50 for test compound for antagonist activity at TRPV1 in neonatal rat DRG neurons
Transient receptor potential cation channel subfamily V member 1 (Rattus norvegicus), sequence (O35433 whole entry): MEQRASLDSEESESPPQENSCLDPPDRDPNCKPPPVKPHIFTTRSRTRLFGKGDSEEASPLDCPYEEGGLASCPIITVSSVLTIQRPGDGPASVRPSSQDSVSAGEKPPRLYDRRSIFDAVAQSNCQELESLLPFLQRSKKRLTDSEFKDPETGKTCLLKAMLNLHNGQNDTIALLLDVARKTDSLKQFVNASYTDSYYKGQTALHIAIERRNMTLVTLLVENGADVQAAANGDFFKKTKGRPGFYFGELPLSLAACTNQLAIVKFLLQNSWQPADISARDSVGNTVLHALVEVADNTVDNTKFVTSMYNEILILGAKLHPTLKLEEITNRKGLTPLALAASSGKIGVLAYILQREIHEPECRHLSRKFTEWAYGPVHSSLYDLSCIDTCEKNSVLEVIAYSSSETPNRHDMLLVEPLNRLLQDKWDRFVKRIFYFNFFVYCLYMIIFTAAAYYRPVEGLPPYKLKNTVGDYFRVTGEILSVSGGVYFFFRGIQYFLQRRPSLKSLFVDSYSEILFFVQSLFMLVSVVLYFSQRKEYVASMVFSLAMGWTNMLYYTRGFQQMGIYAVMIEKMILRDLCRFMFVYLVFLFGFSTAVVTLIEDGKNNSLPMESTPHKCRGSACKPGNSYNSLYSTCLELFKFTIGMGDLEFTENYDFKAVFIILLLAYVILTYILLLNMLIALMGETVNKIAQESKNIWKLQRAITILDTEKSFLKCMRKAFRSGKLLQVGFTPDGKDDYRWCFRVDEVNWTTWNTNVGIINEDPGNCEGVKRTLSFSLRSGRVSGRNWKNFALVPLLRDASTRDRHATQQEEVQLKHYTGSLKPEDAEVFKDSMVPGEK

T1 sequence (O35433 whole entry): as above

SMILES	EC50 [1] [µM]	IC50 [2] [µM]	Ratio IC50 [3]
C[C@@H](N/C(COc1ccc(C(C)(C)C)cc1)=N/C#N)c1ccc(NS(C)(=O)=O)cc1	> 100		
C[C@@H](NC(=S)/C=C/c1ccc(C(C)(C)C)cc1)c1ccc(NS(C)(=O)=O)cc1	> 100	5	
C/C(=C\c1ccc(C(C)(C)C)cc1)C(=O)N[C@H](C)c1ccc(NS(C)(=O)=O)cc1	> 100		
C[C@@H](NC(=O)C#Cc1ccc(C(C)(C)C)cc1)c1ccc(NS(C)(=O)=O)cc1	> 100		
C[C@@H](NC(=O)CCc1ccc(C(C)(C)C)cc1)c1ccc(NS(C)(=O)=O)cc1	> 100	0.24	
CC(Cc1ccc(C(C)(C)C)cc1)C(=O)N[C@H](C)c1ccc(NS(C)(=O)=O)cc1 (mixture of isomers)	> 100	0.27	
C[C@@H](NC(=S)CCc1ccc(C(C)(C)C)cc1)c1ccc(NS(C)(=O)=O)cc1	> 100	0.3	
C[C@@H](NC(=S)COc1ccc(C(C)(C)C)cc1)c1ccc(NS(C)(=O)=O)cc1	> 100		
C[C@@H](NC(=O)/C=C/c1ccc(C(C)(C)C)cc1)c1ccc(NS(C)(=O)=O)cc1	> 100	0.16	
C=Cc1cc([C@@H](C)NC(=O)/C(C)=C/c2ccc(C(C)(C)C)cc2)ccc1NS(C)(=O)=O	> 100		2
C[C@@H](NC(=O)COc1ccc(C(C)(C)C)cc1)c1ccc(NS(C)(=O)=O)c(F)c1	> 100		
C[C@@H](NC(=O)COc1ccc(C(C)(C)C)cc1)c1ccc(NS(C)(=O)=O)cc1	> 100		
C/C(=C\c1ccc(C(C)(C)C)cc1)C(=O)N[C@H](C)c1ccc(NS(C)(=O)=O)c(F)c1	> 100		
C[C@@H](NC(=S)NCc1ccc(C(C)(C)C)cc1)c1ccc(NS(C)(=O)=O)cc1	> 100		
C[C@@H](NC(=O)NCc1ccc(C(C)(C)C)cc1)c1ccc(NS(C)(=O)=O)cc1	> 100	0.68	
